Measured values as given in ChEMBL document CHEMBL1134363 (J Med Chem, 2001).

Assays:
[1] = biological target: T1, Alpha-2A adrenergic receptor (Homo sapiens) (UniProt P08913); assay: Antagonistic activity as [35S]GTP gamma-S binding at alpha-2a adrenergic receptor expressed in CHO cells; type: functional, cell-based
T1 sequence (whole entry): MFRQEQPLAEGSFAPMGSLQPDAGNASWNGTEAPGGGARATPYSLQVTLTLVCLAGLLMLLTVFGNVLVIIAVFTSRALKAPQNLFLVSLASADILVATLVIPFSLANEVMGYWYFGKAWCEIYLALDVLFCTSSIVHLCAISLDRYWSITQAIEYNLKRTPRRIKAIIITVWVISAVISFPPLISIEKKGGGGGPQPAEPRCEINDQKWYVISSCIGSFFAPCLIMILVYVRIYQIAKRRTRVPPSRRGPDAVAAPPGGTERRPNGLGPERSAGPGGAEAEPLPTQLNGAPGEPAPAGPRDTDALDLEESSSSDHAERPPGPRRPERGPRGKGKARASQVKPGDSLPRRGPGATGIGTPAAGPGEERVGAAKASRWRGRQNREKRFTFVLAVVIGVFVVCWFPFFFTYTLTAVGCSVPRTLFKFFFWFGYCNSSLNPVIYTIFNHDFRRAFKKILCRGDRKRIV
Outline: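 Membranes (40 μg/mL) from CHO cells stably expressing human α2A receptor, preincubated 30 min at room temperature with drug in 20 mM HEPES pH 7.4, 100 mM NaCl, 3 μM GDP, 3 mM MgCl2; 0.2 nM [35S]GTPγS added, 60 min room temperature, NA 10 μM as agonist. Nonspecific: 10 μM GTPγS. Filtration, scintillation counting; pKB from IC50 corrected for agonist concentration/EC50.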

[2] = biological target: T2, Adrenergic receptor alpha-2 (Rattus norvegicus, UniProt P22086+P19328+P22909); assay: In vitro binding affinity against alpha-2 adrenergic receptor of rat in presence of [3H]-RX 821002 radioligand; type: protein assay
T2 sequence (P22086 whole entry): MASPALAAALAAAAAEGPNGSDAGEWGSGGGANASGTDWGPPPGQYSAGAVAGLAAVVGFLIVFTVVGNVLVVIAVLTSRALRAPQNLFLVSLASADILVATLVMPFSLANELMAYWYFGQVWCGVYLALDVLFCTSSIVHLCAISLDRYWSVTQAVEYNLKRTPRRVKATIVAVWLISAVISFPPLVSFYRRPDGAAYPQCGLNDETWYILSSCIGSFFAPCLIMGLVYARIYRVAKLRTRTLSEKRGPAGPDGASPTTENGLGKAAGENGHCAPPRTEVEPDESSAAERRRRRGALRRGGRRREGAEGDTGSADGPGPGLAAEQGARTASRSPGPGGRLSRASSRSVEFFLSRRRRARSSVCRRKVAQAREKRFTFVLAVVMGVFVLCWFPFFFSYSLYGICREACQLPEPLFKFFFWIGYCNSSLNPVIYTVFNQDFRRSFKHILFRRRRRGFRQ
T2 sequence (P19328 whole entry): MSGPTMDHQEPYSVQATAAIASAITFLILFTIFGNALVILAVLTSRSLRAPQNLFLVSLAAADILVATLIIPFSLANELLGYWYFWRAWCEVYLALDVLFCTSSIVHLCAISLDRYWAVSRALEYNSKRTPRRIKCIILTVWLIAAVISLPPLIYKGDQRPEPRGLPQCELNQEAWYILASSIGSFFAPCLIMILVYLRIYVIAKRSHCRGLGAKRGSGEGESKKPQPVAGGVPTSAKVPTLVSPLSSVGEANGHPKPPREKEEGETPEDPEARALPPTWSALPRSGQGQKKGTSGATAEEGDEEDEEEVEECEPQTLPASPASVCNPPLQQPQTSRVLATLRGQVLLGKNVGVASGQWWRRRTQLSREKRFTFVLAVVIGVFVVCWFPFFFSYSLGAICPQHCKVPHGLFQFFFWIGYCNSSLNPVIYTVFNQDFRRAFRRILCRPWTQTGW
T2 sequence (P22909 whole entry): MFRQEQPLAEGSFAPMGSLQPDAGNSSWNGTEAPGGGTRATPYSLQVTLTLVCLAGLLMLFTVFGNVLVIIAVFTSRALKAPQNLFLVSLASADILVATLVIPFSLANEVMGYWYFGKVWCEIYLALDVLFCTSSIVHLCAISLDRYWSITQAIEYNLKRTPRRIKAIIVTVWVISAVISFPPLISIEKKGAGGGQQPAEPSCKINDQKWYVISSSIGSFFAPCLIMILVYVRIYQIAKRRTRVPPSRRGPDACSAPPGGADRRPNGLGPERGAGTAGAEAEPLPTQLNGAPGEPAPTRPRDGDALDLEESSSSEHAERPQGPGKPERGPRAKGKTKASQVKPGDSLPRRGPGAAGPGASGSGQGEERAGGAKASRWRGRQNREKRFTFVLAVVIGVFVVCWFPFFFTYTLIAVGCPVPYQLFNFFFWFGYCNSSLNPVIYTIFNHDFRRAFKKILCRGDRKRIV

[3] = biological target: T3, Alpha-2A adrenergic receptor (Homo sapiens, UniProt P08913); assay: Binding affinity for human alpha-2 adrenergic receptor expressed in CHO cell; type: cell-based
T3 sequence (P08913 whole entry): T1 sequence (whole entry)

[4] = biological target: Norepinephrine transporter (Rattus norvegicus, UniProt Q9WTR4); assay: In vitro binding affinity was determined against NA (noradrenaline) reuptake site of rat in presence of [3H]nisoxetine radioligand
[5] = biological target: T4, Adrenergic receptor alpha-1 (Rattus norvegicus, UniProt P15823+P23944+P43140); assay: In vitro binding affinity against alpha-1 adrenergic receptor of rat in presence of [3H]-prazosin radioligand; type: protein assay
T4 sequence (P15823 whole entry): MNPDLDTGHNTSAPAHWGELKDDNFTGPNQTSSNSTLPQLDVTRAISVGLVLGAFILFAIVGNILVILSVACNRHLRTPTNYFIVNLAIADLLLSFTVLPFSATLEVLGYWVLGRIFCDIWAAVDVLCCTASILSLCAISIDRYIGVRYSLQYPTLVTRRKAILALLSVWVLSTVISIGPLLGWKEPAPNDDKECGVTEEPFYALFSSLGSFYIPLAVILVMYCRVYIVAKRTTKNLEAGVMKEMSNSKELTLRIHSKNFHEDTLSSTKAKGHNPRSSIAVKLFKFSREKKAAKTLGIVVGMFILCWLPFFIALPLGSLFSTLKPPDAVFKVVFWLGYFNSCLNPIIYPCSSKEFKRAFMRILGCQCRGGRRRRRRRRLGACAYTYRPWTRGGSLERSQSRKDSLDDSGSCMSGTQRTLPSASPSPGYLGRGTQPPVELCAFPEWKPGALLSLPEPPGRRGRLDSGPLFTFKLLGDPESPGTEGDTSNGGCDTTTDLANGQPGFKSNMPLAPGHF
T4 sequence (P23944 whole entry): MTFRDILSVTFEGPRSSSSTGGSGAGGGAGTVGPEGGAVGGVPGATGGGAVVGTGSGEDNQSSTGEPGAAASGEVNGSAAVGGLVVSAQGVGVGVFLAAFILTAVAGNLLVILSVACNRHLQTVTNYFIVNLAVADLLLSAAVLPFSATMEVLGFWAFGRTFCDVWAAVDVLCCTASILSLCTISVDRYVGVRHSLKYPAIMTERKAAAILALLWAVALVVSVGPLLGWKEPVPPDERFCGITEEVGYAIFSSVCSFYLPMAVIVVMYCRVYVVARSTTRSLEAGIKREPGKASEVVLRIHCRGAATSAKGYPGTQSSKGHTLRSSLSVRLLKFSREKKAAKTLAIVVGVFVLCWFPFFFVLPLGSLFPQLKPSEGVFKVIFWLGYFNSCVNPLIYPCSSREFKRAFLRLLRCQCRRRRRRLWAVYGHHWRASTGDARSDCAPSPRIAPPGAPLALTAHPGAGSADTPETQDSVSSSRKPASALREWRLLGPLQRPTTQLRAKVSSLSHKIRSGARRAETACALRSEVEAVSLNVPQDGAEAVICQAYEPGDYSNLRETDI
T4 sequence (P43140 whole entry): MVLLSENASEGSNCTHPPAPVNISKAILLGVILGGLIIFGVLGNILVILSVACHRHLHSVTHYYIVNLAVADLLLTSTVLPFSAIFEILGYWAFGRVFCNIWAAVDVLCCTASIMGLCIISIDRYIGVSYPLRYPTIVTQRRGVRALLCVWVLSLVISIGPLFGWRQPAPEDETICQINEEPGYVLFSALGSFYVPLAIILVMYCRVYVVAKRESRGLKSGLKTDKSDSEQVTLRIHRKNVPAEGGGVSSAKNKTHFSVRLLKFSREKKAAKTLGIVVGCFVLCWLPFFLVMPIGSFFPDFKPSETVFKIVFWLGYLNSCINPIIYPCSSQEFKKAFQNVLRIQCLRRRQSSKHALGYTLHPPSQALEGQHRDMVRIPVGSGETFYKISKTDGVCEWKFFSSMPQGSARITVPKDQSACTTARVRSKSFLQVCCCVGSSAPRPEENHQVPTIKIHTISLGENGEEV

[6] = biological target: Sodium-dependent serotonin transporter (Rattus norvegicus, UniProt P31652); assay: In vitro binding affinity was determined against serotonin reuptake site of rat in presence of [3H]paroxetine radioligand
Sequence of Sodium-dependent serotonin transporter (P31652 whole entry): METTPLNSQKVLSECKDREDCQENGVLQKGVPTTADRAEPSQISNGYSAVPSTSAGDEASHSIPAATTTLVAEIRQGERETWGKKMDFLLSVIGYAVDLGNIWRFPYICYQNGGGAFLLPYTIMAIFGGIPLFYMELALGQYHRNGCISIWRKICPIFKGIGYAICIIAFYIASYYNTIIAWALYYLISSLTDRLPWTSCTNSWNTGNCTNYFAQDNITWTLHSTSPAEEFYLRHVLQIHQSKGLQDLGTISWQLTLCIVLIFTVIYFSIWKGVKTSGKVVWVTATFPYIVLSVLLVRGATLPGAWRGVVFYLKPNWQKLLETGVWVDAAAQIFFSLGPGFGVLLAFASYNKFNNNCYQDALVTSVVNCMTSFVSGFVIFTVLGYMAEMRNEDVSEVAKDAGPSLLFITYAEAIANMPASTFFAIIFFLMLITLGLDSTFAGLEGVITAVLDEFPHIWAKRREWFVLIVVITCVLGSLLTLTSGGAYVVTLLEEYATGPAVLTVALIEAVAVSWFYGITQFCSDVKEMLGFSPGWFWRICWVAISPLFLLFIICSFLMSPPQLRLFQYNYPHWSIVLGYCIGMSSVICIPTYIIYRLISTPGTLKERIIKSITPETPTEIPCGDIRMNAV

Sequence of Norepinephrine transporter (Q9WTR4 whole entry): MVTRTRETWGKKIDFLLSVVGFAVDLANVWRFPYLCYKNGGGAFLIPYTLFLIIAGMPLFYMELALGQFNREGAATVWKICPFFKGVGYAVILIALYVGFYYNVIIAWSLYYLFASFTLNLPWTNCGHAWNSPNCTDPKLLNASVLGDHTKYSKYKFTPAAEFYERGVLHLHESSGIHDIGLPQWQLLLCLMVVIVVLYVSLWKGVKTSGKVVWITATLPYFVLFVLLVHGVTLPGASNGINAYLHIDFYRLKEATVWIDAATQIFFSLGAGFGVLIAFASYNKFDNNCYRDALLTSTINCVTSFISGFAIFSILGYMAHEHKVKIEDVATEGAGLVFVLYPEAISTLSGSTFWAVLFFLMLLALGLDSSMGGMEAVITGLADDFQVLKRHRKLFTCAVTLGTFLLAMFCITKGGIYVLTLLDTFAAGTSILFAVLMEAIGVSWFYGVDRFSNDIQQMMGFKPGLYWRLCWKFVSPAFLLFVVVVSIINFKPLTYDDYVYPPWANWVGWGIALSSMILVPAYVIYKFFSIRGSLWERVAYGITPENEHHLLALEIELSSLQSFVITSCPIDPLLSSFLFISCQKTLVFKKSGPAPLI

pKB [1]	Log Ki [2]	Ki [3] [nM]	Ki [4] [nM]	Log Ki [5]	Ki [6] [nM]	Structure (SMILES)
8.2	-8.2	3.16	100	-6.3	2	C1=NC[C@@H](C2C[C@@]23CCc2ccccc2C3)N1 (some centres not stated)
7.5	-7.5	25.1	20	-6.4	31.6	Clc1cccc2ccc(CC3CN=CN3)cc12 (configuration not stated)
